ChEMBL document CHEMBL1137378, “Antibacterial agent discovery using thymidylate synthase biolibrary screening” (J Med Chem, 2006)
pKi: −log10 of the molar value. ≈ marks a conversion by molar mass, not a printed value.

What was measured:
[1] = Specificity Index, Ki for human thymidylate synthase/Ki for Cryptococcus neoformans thymidylate synthase
Method in brief: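 Specificity index is Ki of hTS divided by Ki of the pathogen TS (LcTS, EcTS or CnTS). Each enzyme was purified to >95% and assayed spectrophotometrically at 340 nm, 20 °C. Buffer was TES 50 mM pH 7.4 with MgCl2, formaldehyde, EDTA and 2-mercaptoethanol, plus dUMP 100 µM, mTHF 140 µM and enzyme 0.07 µM.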

[2] = target: T1, Thymidylate synthase (Cryptococcus neoformans var. neoformans B-3501A, UniProt P0CS13); assay: Inhibition of Cryptococcus neoformans thymidylate synthase
T1 sequence (P0CS13 whole entry): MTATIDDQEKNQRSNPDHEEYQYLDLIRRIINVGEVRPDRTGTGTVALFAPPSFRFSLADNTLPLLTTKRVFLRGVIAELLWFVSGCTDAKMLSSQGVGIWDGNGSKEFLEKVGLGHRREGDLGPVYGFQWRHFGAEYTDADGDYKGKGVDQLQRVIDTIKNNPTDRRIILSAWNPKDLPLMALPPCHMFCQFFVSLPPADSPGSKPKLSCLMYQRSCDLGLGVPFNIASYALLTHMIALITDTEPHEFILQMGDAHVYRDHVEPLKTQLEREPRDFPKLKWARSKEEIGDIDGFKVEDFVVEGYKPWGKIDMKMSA

[3] = Specificity Index, Ki for human thymidylate synthase/Ki for Escherichia coli thymidylate synthase
[4] = target: Thymidylate synthase (Escherichia coli, UniProt C3SWJ7); assay: Inhibition of Escherichia coli thymidylate synthase
Thymidylate synthase (Escherichia coli, UniProt C3SWJ7), sequence (C3SWJ7 whole entry): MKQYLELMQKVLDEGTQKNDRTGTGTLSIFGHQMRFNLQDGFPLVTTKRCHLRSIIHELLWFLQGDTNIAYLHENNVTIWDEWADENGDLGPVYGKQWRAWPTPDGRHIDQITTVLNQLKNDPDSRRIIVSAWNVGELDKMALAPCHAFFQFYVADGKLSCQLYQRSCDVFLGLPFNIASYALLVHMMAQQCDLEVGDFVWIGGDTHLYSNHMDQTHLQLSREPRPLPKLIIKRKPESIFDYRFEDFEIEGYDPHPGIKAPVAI

[5] = Specificity Index, Ki for human thymidylate synthase/Ki for Lactobacillus casei thymidylate synthase
[6] = target: T2, Dihydrofolate reductase (Homo sapiens, UniProt P00374); assay: Inhibition of human dihydrofolate reductase
T2 sequence (P00374 whole entry): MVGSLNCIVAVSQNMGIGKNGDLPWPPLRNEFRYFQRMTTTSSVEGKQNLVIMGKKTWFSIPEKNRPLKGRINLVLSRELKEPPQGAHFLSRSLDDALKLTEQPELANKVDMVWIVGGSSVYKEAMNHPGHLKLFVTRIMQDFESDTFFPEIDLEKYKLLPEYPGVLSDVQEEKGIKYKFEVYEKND
Method in brief: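 Purified human DHFR assayed spectrophotometrically at 25 °C by the fall in A340 on DHF reduction. Ki from steady-state kinetics.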

[7] = species on record: Homo sapiens; assay: Selectivity Index, Ki for human dihydrofolate reductase/Ki for human thymidylate synthase
[8] = target: T3, Thymidylate synthase (Lactobacillus casei, UniProt P00469); assay: Inhibition of Lactobacillus casei thymidylate synthase; set-up: species or system Lacticaseibacillus casei
T3 sequence (P00469 whole entry): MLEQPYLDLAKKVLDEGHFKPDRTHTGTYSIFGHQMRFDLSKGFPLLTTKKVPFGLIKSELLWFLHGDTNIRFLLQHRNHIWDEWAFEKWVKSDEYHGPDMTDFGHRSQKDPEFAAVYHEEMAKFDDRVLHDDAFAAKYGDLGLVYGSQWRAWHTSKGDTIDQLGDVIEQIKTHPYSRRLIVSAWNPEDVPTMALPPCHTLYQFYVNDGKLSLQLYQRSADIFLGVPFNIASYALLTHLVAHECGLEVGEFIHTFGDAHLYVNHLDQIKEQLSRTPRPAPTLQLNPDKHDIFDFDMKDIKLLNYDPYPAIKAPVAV

[9] = target: Thymidylate synthase (Homo sapiens, UniProt P04818); assay: Inhibition of human thymidylate synthase
Thymidylate synthase (Homo sapiens, UniProt P04818), sequence (P04818 whole entry): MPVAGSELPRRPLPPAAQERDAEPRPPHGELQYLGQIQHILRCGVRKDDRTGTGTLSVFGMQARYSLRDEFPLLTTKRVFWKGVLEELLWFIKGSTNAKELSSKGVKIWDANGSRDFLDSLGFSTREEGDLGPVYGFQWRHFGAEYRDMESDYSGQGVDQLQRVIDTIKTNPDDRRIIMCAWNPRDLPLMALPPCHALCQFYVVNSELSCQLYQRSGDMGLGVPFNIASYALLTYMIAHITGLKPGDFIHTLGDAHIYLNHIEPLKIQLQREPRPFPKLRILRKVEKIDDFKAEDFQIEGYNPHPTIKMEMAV

[10] = test system: Staphylococcus aureus; assay: Antibacterial activity against Staphylococcus aureus 341; assay type: functional
Method in brief: (§1)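 Wild-type strain panel (18 Gram-positive and Gram-negative strains). Bacteria grown in Mueller-Hinton broth at 37 °C for 24 h. Exponentially growing cultures diluted in sterile liquid medium to a final inoculum of about 1 × 10⁴ CFU/mL, then exposed to increasing compound concentrations. MIC taken as the lowest concentration with no evident bacterial growth.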

[11] = test system: Staphylococcus saprophyticus; assay: Antibacterial activity against Staphylococcus saprophyticus ATCC 15305; assay type: functional; method in brief: as §1
[12] = test system: Staphylococcus aureus; assay: Antibacterial activity against Staphylococcus aureus K28; assay type: functional; method in brief: as §1
[13] = test system: Citrobacter; assay: Antibacterial activity against Citrobacter 224; assay type: functional; method in brief: as §1
[14] = test system: Listeria monocytogenes; assay: Antibacterial activity against Listeria monocytogenes 5; assay type: functional; method in brief: as §1
[15] = test system: Escherichia coli; assay: Antibacterial activity against Escherichia coli 256; assay type: functional; method in brief: as §1
[16] = test system: Listeria monocytogenes; assay: Antibacterial activity against Listeria monocytogenes 8; assay type: functional; method in brief: as §1
[17] = test system: Staphylococcus aureus; assay: Antibacterial activity against Staphylococcus aureus ATCC 29213; assay type: functional; method in brief: as §1
[18] = test system: Listeria monocytogenes; assay: Antibacterial activity against Listeria monocytogenes 6; assay type: functional; method in brief: as §1
[19] = test system: Enterococcus faecalis; assay: Antibacterial activity against Enterococcus faecalis ATCCC29212; assay type: functional; method in brief: as §1
[20] = test system: Streptococcus; assay: Antibacterial activity against Streptococcus 42; assay type: functional; method in brief: as §1
[21] = test system: Listeria monocytogenes; assay: Antibacterial activity against Listeria monocytogenes 4; assay type: functional; method in brief: as §1
[22] = test system: Listeria monocytogenes; assay: Antibacterial activity against Listeria monocytogenes 3; assay type: functional; method in brief: as §1
[23] = test system: Listeria monocytogenes; assay: Antibacterial activity against Listeria monocytogenes 7; assay type: functional; method in brief: as §1
[24] = test system: Escherichia coli; assay: Antibacterial activity against Escherichia coli 292; assay type: functional; method in brief: as §1
[25] = test system: Listeria monocytogenes; assay: Antibacterial activity against Listeria monocytogenes ATCC 4428; assay type: functional; method in brief: as §1
[26] = test system: Staphylococcus aureus; assay: Antibacterial activity against Staphylococcus aureus 343; assay type: functional; method in brief: as §1
[27] = test system: Staphylococcus haemolyticus; assay: Antibacterial activity against Staphylococcus haemolyticus ATCC 2997; assay type: functional; method in brief: as §1

| Structure (SMILES) | Ratio Ki [1] | pKi [2] | Ratio Ki [3] | pKi [4] | Ratio Ki [5] | pKi [6] | Selectivity index [7] | pKi [8] | pKi [9] | other results |
| --- | --- | --- | --- | --- | --- | --- | --- | --- | --- | --- |
| O=C1OC(c2ccc(O)c(Br)c2)(c2ccc(O)c(Br)c2)c2c1ccc1ccccc21 | > 49 | 5.57 | > 147 | 6.05 | > 20 | 4.48 | < 0.2 | – | – | – |
| O=C1OC(c2cc(Cl)c(O)c(Cl)c2)(c2cc(Cl)c(O)c(Cl)c2)c2cccc3cccc1c23 | 2 | 5.48 | 1 | 5.28 | 3 | 4.55 | 5 | 5.70 | 5.24 | – |
| O=C1OC(c2ccc(O)c(I)c2)(c2ccc(O)c(I)c2)c2c1ccc1ccccc21 | > 54 | 5.35 | > 163 | 5.82 | > 123 | 5.41 | < 0.01 | 5.70 | < 3.61 | – |
| O=C1OC(c2ccc(O)cc2)(c2ccc(O)c(Br)c2)c2cccc3cccc1c23 (configuration not stated) | > 25 | 5.28 | > 330 | 6.40 | > 132 | 5.47 | < 0.02 | 6.00 | < 3.88 | MIC [10]: 25 µg/mL (≈ 55.9 µM); MIC [11]: 10 µg/mL (≈ 22.4 µM); MIC [12]: 25 µg/mL (≈ 55.9 µM); MIC [13]: > 50 µg/mL; MIC [14]: 10 µg/mL (≈ 22.4 µM); MIC [15]: > 50 µg/mL; MIC [16]: 25 µg/mL (≈ 55.9 µM); MIC [17]: 10 µg/mL (≈ 22.4 µM); MIC [18]: 10 µg/mL (≈ 22.4 µM); MIC [19]: 25 µg/mL (≈ 55.9 µM); MIC [20]: 10 µg/mL (≈ 22.4 µM); MIC [21]: 10 µg/mL (≈ 22.4 µM); MIC [22]: 10 µg/mL (≈ 22.4 µM); MIC [23]: 10 µg/mL (≈ 22.4 µM); MIC [24]: > 50 µg/mL; MIC [25]: 10 µg/mL (≈ 22.4 µM); MIC [26]: 10 µg/mL (≈ 22.4 µM); MIC [27]: 10 µg/mL (≈ 22.4 µM) |
